Data published in ChEMBL document CHEMBL3352511, “Pyrrole-3-carboxamides as potent and selective JAK2 inhibitors” (Bioorg Med Chem, 2014).
Calls of active or inactive are those of the source. The calls are words filed in the database; no cut-off is given here.

Key:
[1] = Cmax in Balb nu/nu mouse at 10 mg/kg, iv; assay type: ADME, organism-based; set-up: dose 10 mg/kg, route intravenous; details: in vivo
Method in brief: (§1)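 Overnight-fasted male Nu/Nu mice, single intravenous dose in 10% Tween 80 in 5% dextrose, three mice. Saphenous vein blood taken at predose, 0.083, 0.5, 1, 6 and 24 h. Plasma obtained by centrifugation at 10,000g, 3 min, 4 °C, stored at -80 °C, then analysed by LC/MS/MS.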

[2] = tested on: DERL7; assay: Effect on total STAT5 level in IL-2-activated human DERL7 cells at 0.08 to 10 uM after 2 hrs by SDS-PAGE analysis; assay type: functional, cell-based
Method in brief: (§2)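 DERL-7 cells were kept in RPMI 1640 with 10% FBS and 20 ng/ml human IL-2, then starved 18 h. Compound was applied for 2 h, followed by IL-2 stimulation (20 ng/ml, 15 min, 37 °C). Cold-PBS-washed cells were lysed in RIPA. Lysates were resolved by SDS-PAGE and western blotted for P-STAT5 and total STAT5, with ECL detection.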

[3] = biological target: Dual specificity protein kinase CLK4 (Homo sapiens) (UniProt Q9HAZ1); assay: Inhibition of human CLK4 at 0.1 uM
Method in brief: (§3)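 KINOMEscan active-site-directed competition binding panel of 442 human kinases, compound tested at 0.1 µM. Primary screen results expressed as % Ctrl, where lower values mean stronger binding.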

[4] = Antitumor activity against human SET2 cells xenografted in SCID mouse assessed as tumor growth inhibition at 15 mg/kg, po bid for 10 consecutive days; assay type: functional; details: SET-2, read-out: TGI
Method in brief: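 Female SCID mice, 5–6 weeks old, given 200 Rads whole-body gamma irradiation, then inoculated s.c. with 10^7 SET-2 cells. Dosing by mouth started at 100-200 mm³ tumours; controls received vehicle (0.5% methocel). Seven animals per study.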

[5] = biological target: JAK3/JAK1 (Homo sapiens) (UniProt P52333+P23458); assay: Inhibition of JAK1/3-induced STAT5 phosphorylation in IL-2-activated human DERL7 cells at 10 uM after 2 hrs by SDS-PAGE analysis; assay type: cell-based; method in brief: as §2
[6] = Antiproliferative activity against human DERL7 cells after 72 hrs by Cell Titer-Glo assay; assay type: functional, cell-based; details: DERL7, 72 h
[7] = tested on: Mus musculus; assay: Toxicity in human SET2 cells xenografted SCID mouse assessed as reversible body weight loss at 15 mg/kg, po bid for 10 consecutive days; assay type: organism-based; set-up: dose 15 mg/kg, route oral; details: in vivo
Method in brief: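 SET-2 xenografts (10^7 cells s.c.) in irradiated female SCID mice, seven per study, dosed orally from 100-200 mm³ tumours, with 0.5% methocel vehicle controls. Body weight loss recorded at end of treatment.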

[8] = tested on: SET-2; assay: Effect on total STAT5 level in human SET2 cells at 0.08 to 10 uM after 2 hrs by SDS-PAGE analysis; assay type: functional, cell-based
Method in brief: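 SET-2 cells were grown in RPMI 1640 with 10% FBS at 37 °C, 5% CO₂, and exposed to compound or DMSO for 2 h at 37 °C. Cells were washed in cold PBS and lysed in RIPA buffer. Equal lysate amounts went through SDS-PAGE and nitrocellulose transfer, then 5% milk/TBST blocking and overnight 4 °C probing for total STAT3/STAT5 and phospho-STAT, with ECL detection.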

[9] = Volume of distribution at steady state in Balb nu/nu mouse at 10 mg/kg, iv; assay type: ADME, organism-based; set-up: dose 10 mg/kg, route intravenous; details: in vivo, read-out: Vdss; method in brief: as §1
[10] = Clearance in Balb nu/nu mouse at 10 mg/kg, iv; assay type: ADME, organism-based; set-up: dose 10 mg/kg, route intravenous; details: in vivo; method in brief: as §1
[11] = biological target: Dual specificity protein kinase CLK1 (Homo sapiens) (UniProt P49759); assay: Inhibition of human CLK1 at 0.1 uM; method in brief: as §3
[12] = AUC(infinity) in Balb nu/nu mouse at 10 mg/kg, po; assay type: ADME, organism-based; set-up: time infinity, dose 10 mg/kg, route oral; details: plasma
Method in brief: (§4)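 Overnight-fasted male Nu/Nu mice, single oral dose in 0.5% methocel, three mice. Saphenous vein blood taken at predose, 0.083, 0.5, 1, 6 and 24 h. Plasma obtained by centrifugation at 10,000g, 3 min, 4 °C, stored at -80 °C, then analysed by LC/MS/MS.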

[13] = Oral bioavailability in Balb nu/nu mouse at 10 mg/kg; assay type: ADME, organism-based; details: in vivo; method in brief: as §4
[14] = Half life in Balb nu/nu mouse at 10 mg/kg, po; assay type: ADME, organism-based; set-up: dose 10 mg/kg, route oral; details: in vivo; method in brief: as §4
[15] = tested on: Mus musculus; assay: Toxicity in human SET2 cells xenografted SCID mouse assessed as reversible body weight loss at 30 mg/kg, po bid for 10 consecutive days measured after 10 days; details: in vivo, 240 h

Chain of Dual specificity protein kinase CLK4 (Homo sapiens) (Q9HAZ1 whole entry, looked up): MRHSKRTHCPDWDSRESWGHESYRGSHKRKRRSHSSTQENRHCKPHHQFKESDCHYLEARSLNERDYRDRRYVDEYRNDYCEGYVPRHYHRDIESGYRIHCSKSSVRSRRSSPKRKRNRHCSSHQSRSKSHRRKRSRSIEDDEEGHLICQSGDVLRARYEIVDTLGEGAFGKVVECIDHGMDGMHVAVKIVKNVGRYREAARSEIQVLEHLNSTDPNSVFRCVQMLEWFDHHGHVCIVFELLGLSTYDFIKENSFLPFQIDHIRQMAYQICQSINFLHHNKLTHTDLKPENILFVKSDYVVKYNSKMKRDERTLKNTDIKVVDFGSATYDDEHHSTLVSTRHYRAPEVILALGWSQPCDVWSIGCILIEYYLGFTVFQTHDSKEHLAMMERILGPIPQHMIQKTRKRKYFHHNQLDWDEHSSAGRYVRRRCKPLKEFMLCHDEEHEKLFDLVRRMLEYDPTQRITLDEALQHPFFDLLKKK
Chain of Dual specificity protein kinase CLK1 (Homo sapiens) (P49759 whole entry, looked up): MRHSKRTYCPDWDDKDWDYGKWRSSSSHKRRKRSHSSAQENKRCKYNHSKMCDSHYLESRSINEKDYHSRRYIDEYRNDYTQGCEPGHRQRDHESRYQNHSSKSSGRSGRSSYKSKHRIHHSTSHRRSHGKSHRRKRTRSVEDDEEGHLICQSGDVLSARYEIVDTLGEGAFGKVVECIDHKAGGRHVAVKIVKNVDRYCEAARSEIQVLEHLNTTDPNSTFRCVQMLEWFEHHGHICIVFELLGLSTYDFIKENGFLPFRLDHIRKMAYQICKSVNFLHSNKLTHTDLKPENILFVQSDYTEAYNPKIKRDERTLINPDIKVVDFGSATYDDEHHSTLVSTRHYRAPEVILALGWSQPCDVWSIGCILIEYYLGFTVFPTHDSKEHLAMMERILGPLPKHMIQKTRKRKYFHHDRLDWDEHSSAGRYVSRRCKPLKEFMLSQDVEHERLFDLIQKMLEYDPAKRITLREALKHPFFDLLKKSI

What does the source list for `NC(=O)c1cc(-c2ccnc(N)n2)[nH]c1-c1cc(C(F)(F)F)ccc1Cl`?
Cmax [1]: 17.6 µM; Activity [2]: inactive; inhibition [3]: 1%; inhibition in vivo at 15 mg/kg [4]: 50%; inhibition [5]: Active; IC50 [6]: 1880 nM; Activity [7]: 2%; Activity [8]: inactive; Vd [9]: 0.9 L/kg; clearance [10]: 16.2 mL/min/kg; inhibition [11]: 1%; AUC(0-inf) [12]: 9.5 µM·h; bioavailability [13]: 31%; half-life [14]: 2.3 h; Activity [15]: 6%
